Only some compounds are listed: those with a hit (about 0.77% of all), similar ones and a draw of the others.
hIAP block = human IAP inhibitors, primary screen, biochemical, luminescence, uHTS; 330,000 tested, 0.12% active; AID 2544, 2010; Intestinal-type alkaline phosphatase (Homo sapiens), P09923; inhibition, % at 10 µM; purified IAP, CDP-Star luminescence, 30 min;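 active = inhibition reaching a set limit with compound at 10 µM in the primary screen, cut at about 35% in these data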;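 note: plate controls were DMSO wells with enzyme for no effect and no-enzyme buffer wells for full effect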
Target sequence (P09923 whole entry, looked up): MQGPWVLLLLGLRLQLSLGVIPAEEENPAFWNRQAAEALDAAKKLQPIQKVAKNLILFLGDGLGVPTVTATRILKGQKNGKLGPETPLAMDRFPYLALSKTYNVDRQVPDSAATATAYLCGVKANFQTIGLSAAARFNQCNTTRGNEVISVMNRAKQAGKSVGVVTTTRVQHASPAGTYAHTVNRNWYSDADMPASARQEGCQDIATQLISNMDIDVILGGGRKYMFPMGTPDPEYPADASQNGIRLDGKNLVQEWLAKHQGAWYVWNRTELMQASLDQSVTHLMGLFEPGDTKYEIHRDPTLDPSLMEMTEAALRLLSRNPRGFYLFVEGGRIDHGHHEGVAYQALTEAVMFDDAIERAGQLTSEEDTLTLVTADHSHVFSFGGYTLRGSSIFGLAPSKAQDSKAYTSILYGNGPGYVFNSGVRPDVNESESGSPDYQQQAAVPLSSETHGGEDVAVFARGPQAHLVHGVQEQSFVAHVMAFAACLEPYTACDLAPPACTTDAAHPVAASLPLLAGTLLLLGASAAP
hIAP activ = human IAP activators, primary screen, biochemical, luminescence, uHTS; Intestinal-type alkaline phosphatase (Homo sapiens), P09923; purified human IAP, CDP-Star luminescence, 30 min; stronger effect = higher value; 1 = vehicle-only enzyme, 0 = enzyme-free background; activation factor at 10 µM; 330,000 tested, 0.16% active;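 active = activation factor of the enzyme at least 2-fold when tested at 20 µM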
bIAP activator = bovine intestinal alkaline phosphatase activators, primary screen, biochemical, bovine IAP, CDP-star luminescence; 200,000 tested, 0.17% active; alkaline phosphatase, intestinal [Bos taurus]; purified bovine IAP, 30 min; stronger effect = higher value; fold of DMSO-control signal, blank-subtracted; activation factor at 20 µM; AID 1016, 2008;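 active = activation factor of 2 or more at 20 µM, a signal rise over negative controls twice the positive control's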
mIAP inh = inhibitors of mouse IAP, primary screen, biochemical, luminescence, uHTS | intestinal alkaline phosphatase [Mus musculus] | purified mouse IAP, CDP-Star luminescence, 30 min | inhibition, % at 10 µM | 330,000 tested, 0.2% active | AID 2806, 2010;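 active = inhibition of at least 40% at 10 µM in the primary screen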;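 note: plate controls were DMSO with enzyme for no effect and no enzyme wells for full effect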
mIAP activ = activators of mouse IAP, primary screen, biochemical, luminescence, uHTS | muIAP, CDP-Star luminescence, 30 min; stronger effect = higher value; 1 = vehicle-only enzyme signal, 0 = enzyme-free wells | 330,000 tested, 0.24% active | activation factor at 10 µM;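 active = activation factor of at least 2 at 20 µM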
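System: mouse IAP enzyme. Reagent: CDP-Star chemiluminescent phosphatase substrate. Benchmarks: DMSO wells, no-enzyme wells. Times: 30 min enzyme-substrate-compound incubation at room temperature. Detection: luminescence from enzymatic CDP-Star hydrolysis. Doses: test compounds delivered from DMSO solution.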
bIAP inhibitor = bovine intestinal alkaline phosphatase inhibitors, primary screen, selectivity assay for TNAP inhibitor project, biochemical, bovine IAP, CDP-star luminescence | alkaline phosphatase, intestinal [Bos taurus] | purified bovine IAP, 30 min | inhibition, % at 20 µM | 190,000 tested, under 10 active | AID 1019, 2008;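 active = over 50% inhibition of intestinal alkaline phosphatase at 20 µM in the single-dose screen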
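test system = bovine IAP enzyme | medium = DEA buffer 100 mM, pH 9.8, with MgCl2 1.0 mM, ZnCl2 0.02 mM | detection = luminescence | dosing = single compound dose of 20 µM, 2% DMSO final | incubation = 30 min reaction at room temperature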
hIAP act confirm = human IAP activators, confirmation, biochemical, luminescence, single concentration, uHTS hits; 880 tested, 10% active; shares compounds with hIAP activ; AID 434926, 2010; purified IAP, CDP-Star luminescence, 30 min; stronger effect = lower value; activation (%Activity, negative = activation), % at 8.3 µM;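 active = at least twofold enzyme activation in any of six single-dose repeats, which the averaged readout prints as negative percent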
Starred values were filed as active, the others as inactive; nt = no result given.

SMILES	hIAP block	hIAP activ	bIAP activator	mIAP inh	mIAP activ	bIAP inhibitor	hIAP act confirm
Cc1ccc(S(=O)(=O)N(CC(=O)Nc2ccc(C)cc2C)C(=O)N2CCN(C)CC2)cc1	36.3*	0.637	nt	4.3	0.957	nt	-55.4*
O=C(N/N=C/c1ccco1)c1cc(-c2ccc3ccccc3c2)n[nH]1	-107.7	2.08*	1.4	4.2	0.958	-42.4	-15.1
CCCn1c(=O)c(C(=O)NNC(=O)c2ccc(Cl)cc2Cl)c(O)c2ccccc21	-194.8	2.95*	nt	3.1	0.969	nt	-67.7
O=C(c1cccs1)N1CCc2ccccc21	-118.8	2.19*	0.9	-6.1	1.06	7.2	4.4
NS(=O)(=O)c1ccc(NC(=O)c2cc(-c3ccccc3O)n[nH]2)cc1	-103.3	2.03*	nt	22.8	0.772	nt	8.0
CCOC(=O)c1sc(NC(=O)CSc2nc(C)cc(-c3ccccc3)n2)c(C#N)c1C	-0.2	1	0.9	17.6	0.824	14.6	nt
COc1ccc(CCNC(=O)c2cc(-c3ccc(C)cc3O)n[nH]2)cc1OC	-115.0	2.15*	1.5	-45.7	1.46	-50.0	-63.0
O=C(NNC(=S)NC(=O)c1ccccc1)c1cccnc1	-147.6	2.48*	nt	17.4	0.826	nt	-320.1*
COc1ccc(Cc2nc(C(=O)Nc3ccc(F)cc3)cs2)cc1	1.2	0.988	0.3	0.0	1	nt	nt
CC(=O)NNc1ncnc2c1cnn2-c1ccc(C)c(Cl)c1	-57.1	1.57	1.1	-18.3	1.18	-14.0	nt
O=C(NCc1ccncc1)C1CCN(S(=O)(=O)c2cccc(C(F)(F)F)c2)CC1	0.2	0.998	nt	-8.9	1.09	nt	nt
S=C(NCc1ccncc1)Nc1cccc(Cl)c1	-1.9	1.02	0.7	-0.4	1	27.7	nt
Cc1c(C(C)NC(=O)Nc2ccc(F)cc2F)cnn1C (stereo not given)	-110.4	2.1*	1.1	-5.0	1.05	-13.3	-47.3
COc1cc(/C=C2\C(=O)N(c3ccc(NC(C)=O)cc3)N=C2c2ccccc2)ccc1O	36.8*	0.632	0.7	29.8	0.702	28.6	-8.2
O=C(N/N=C/c1ccccc1O)C(=O)Nc1ccccn1	-105.0	2.05*	1.4	18.8	0.812	-35.7	8.8
CSc1ccccc1NC(=O)c1csc(C)c1	35.1*	0.649	nt	0.1	0.999	nt	-54.9
CCC(C)(C)NC(=O)C(c1ccc(F)cc1)N(Cc1cccc(OC)c1)C(=O)c1cnccn1 (stereo not given)	6.6	0.934	1	-4.0	1.04	0.1	nt
c1ccc(COc2ccc(CNn3cnnc3)cc2)cc1	54.4*	0.456	1	1.6	0.984	3.9	-4.7
CC(=O)Nc1ccc(S(=O)(=O)N(C)CCOCc2ccccc2)cc1	38.4*	0.616	1	0.5	0.995	-3.3	-45.3
CC1CCCCN1S(=O)(=O)c1ccc2c(c1)C(C)(C)C(=O)N2C (stereo not given)	2.2	0.978	nt	0.3	0.997	nt	nt
COc1ccc(-c2nnc(SCC(=O)N3CCOCC3)n2C)cc1OC	-127.0	2.27*	0.9	-0.5	1	10.3	4.9
O=C(CNS(=O)(=O)c1ccc([N+](=O)[O-])cc1)N/N=C\c1ccc(O)cc1	-5.1	1.05	nt	6.8	0.932	nt	nt
Cn1c(=O)c2cc3c(nc2n(C)c1=O)CC(c1ccccc1)CC3=O (stereo not given)	-53.8	1.54	nt	7.4	0.926	nt	nt
N#C/C(=C\c1ccc(O)c(O)c1)C(=O)Nc1ccccc1	51.7*	0.483	nt	25.4	0.746	nt	2.7
O=C(CCS(=O)(=O)c1ccccc1)Nc1nnc(C(F)(F)F)s1	12.6	0.874	nt	7.7	0.923	nt	nt
SMILES	hIAP block	hIAP activ	bIAP activator	mIAP inh	mIAP activ	bIAP inhibitor	hIAP act confirm
CC(=O)c1cccc(NCC(=O)Nc2cccc(S(=O)(=O)N3CCCCC3)c2)c1	11.8	0.882	nt	-2.6	1.03	nt	nt
COc1ccc(C(C)=O)cc1CC(=O)Nc1ccccc1-c1ccccc1	0.0	1	nt	-0.4	1	nt	nt
CC(C)n1cc(C(=O)N2CCCC(N3CCN(c4ccc(F)cc4)CC3)C2)cn1 (stereo not given)	-36.2	1.36	nt	6.7	0.933	nt	nt
CC(=O)Cc1nsc(NC(=O)c2ccc(-c3ccc(F)cc3)o2)n1	6.3	0.937	0.9	1.7	0.983	9.2	nt
O=C(NC1CCCC1)c1ccc2c(c1)N(Cc1ccc(F)cc1)CCS2	38.6*	0.614	nt	-14.0	1.14	nt	-67.1
CN1C(=O)C(=O)/C(=C(/O)c2ccc(Br)cc2)C1c1ccc(Cl)cc1 (stereo not given)	40.7*	0.593	nt	7.3	0.927	nt	5.4
C=CCN1C(=O)/C(=C/C=C2/N(CC)c3ccc(S(=O)(=O)N(C)C)cc3N2CC)SC1=S	35.9*	0.641	0.9	26.8	0.732	13.8	0.3
COc1ccc(CCNC(=O)c2cc(-c3ccccc3)c(N3CCOCC3)s2)c(OC)c1OC	-57.3	1.57	nt	-29.9	1.3	nt	nt
COc1cccc(NC(=S)NC(=O)/C=C/c2ccco2)c1	0.1	0.999	nt	20.4	0.796	nt	nt
O=C(N/N=C/c1ccc(Cl)cc1)Nc1ccccc1	-0.2	1	1	0.0	1	-0.1	nt
O=C(CNC(=S)N(CCCN1CCOCC1)Cc1cccs1)NC1CC1	-20.0	1.2	1	17.2	0.828	4.8	nt
C[C@H](CO)N1C[C@H](C)[C@@H](CN(C)S(=O)(=O)c2ccccc2)Oc2ccc(NC(=O)C3CCCCC3)cc2C1=O	-4.1	1.04	nt	-24.3	1.24	nt	nt
CCOc1ccccc1CN1CCC(n2nccc2NC(=O)CCc2ccccc2)CC1	-114.6	2.15*	nt	-35.9	1.36	nt	26.6
COc1ccc(F)cc1S(=O)(=O)n1nc(C)cc1C	39.6*	0.604	nt	2.5	0.975	nt	-61.6
CC(=O)c1ccc(OCc2ccc(C(=O)c3ccccc3)cc2)cc1	-3.1	1.03	1.1	-0.2	1	-10.4	nt
C=CCn1cc(CN2CCC(C(=O)Nc3ccc(Oc4cccnc4)cc3)CC2)c(C)n1	3.0	0.97	nt	9.2	0.908	nt	nt

From PubChem
